Here are results for 48 compounds from ChEMBL document CHEMBL3596154, “Discovery of biaryl carboxylamides as potent RORγ inverse agonists” (Bioorg Med Chem Lett, 2015).

For data set [1], the target named is T1, Nuclear receptor ROR-gamma (Homo sapiens, UniProt P51449).
T1 sequence (P51449 whole entry): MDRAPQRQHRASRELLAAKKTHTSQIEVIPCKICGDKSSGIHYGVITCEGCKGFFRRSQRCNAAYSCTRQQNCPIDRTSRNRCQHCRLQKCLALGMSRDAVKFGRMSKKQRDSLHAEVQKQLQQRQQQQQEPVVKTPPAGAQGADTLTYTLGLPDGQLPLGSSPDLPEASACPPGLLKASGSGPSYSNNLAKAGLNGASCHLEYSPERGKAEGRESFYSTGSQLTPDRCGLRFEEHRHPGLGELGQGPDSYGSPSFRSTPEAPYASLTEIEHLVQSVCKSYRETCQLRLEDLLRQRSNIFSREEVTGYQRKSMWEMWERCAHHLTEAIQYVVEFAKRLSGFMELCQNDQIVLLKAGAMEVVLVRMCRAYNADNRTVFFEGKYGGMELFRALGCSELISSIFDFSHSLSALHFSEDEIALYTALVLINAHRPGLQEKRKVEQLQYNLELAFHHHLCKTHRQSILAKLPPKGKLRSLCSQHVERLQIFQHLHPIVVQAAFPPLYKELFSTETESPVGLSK
The data set is described as follows: Inverse agonist activity at human recombinant GST-tagged RORgammat ligand binding domain assessed as effect on receptor-biotin tagged TRAP220 co-activator peptide interaction using 10 nM GST-RORgamma LBD by FRET-based assay. The procedure, abridged: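 Recombinant human GST-RORγ LBD (10 nM) with 40 nM biotin-TRAP220 co-activator peptide, 50 nM SAAPC, 1.5 nM Eu-anti-GST IgG. Buffer: 20 mM Tris-HCl pH 7.0, 60 mM NaCl, 5 mM MgCl2, 1 mM DTT, 0.1% BSA, 1.0% DMSO. FRET read on plate reader. IC50 is the mean of at least two runs.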

For data set [2], the target named is T1, Nuclear receptor ROR-gamma. Kind of data set: Inverse agonist activity at Gal4 DNA binding domain-tagged human RORgammat expressed in HEK293T cells assessed as effect on receptor-mediated transcriptional activity by luciferase reporter gene assay. In kind it is functional, cell-based, HEK-293T. In short, it runs like this: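 293T cells transfected with a Gal4:RORγ luciferase reporter. Cells seeded day 1 and transfected day 2; compound added in assay medium after transfection. Day 3: cells lysed and luminescence read by dual-flash. Dose-response EC50 is the mean of at least two runs.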
For orientation: A reporter such as luciferase makes a cellular process visible.

Data set [3] concerns the target T1, Nuclear receptor ROR-gamma. The data set is described as follows: Inverse agonist activity at human recombinant GST-tagged RORgammat ligand binding domain assessed as effect on receptor-biotin tagged TRAP220 co-activator peptide interaction using 10 nM GST-RORgamma LBD by FRET-based assay.
The nature of data set [4]: Clearance in human hepatocytes relative to hepatic blood flow. In kind it is ADME, cell-based, Liver, Hepatocyte. To be noted: read-out: CLH.
A short description of data set [5]: Clearance in rat hepatocytes relative to hepatic blood flow. Particulars: read-out: CLH; call rule not given here. It is filed as ADME, cell-based, Liver, Hepatocyte.
A short description of data set [6]: Clearance in mouse hepatocytes relative to hepatic blood flow. Particulars: read-out: CLH. In kind it is ADME, cell-based, Liver, Hepatocyte.
Data set [7] can be described thus: Apparent permeability from apical to basolateral side in human Caco2 cells. It is filed as ADME, cell-based. Particulars: Caco-2. On the technique in general: Caco-2 cells form a polarised layer with tight junctions and transporters.
Data set [8] is described as follows: Apparent permeability from basolateral to apical side in human Caco2 cells. In kind it is ADME, cell-based. To be noted: Caco-2.
Data set [9] in a line: Inhibition of CYP450 (unknown origin). In kind it is ADME. Particulars: human.

As for `CN(C(=O)c1c(F)cccc1Cl)c1ccc(-c2cc(C(N)=O)ccc2Cl)cc1N1CCCCC1`, in data set [1], the IC50 came to 3 nM. The EC50 in data set [2] was 8 nM.
Consider `CCc1cc(-c2cc(C(N)=O)ccc2Cl)ccc1N(C)C(=O)c1c(F)cccc1Cl`, for which the EC50 in data set [2] was 350 nM. For the same compound, the concentration for half-maximal inhibition (IC50) in data set [3] worked out at 730 nM.
The matching figures for `COc1cc(-c2cc(C(N)=O)ccc2Cl)ccc1N(C)C(=O)c1c(F)cccc1Cl`: 984 nM and 370 nM.
Regarding `CC1(C)Cc2cc(-c3cc(C(N)=O)ccc3Cl)ccc2N(C(=O)c2c(F)cccc2Cl)C1`, the IC50 in data set [1] amounted to 640 nM. Besides, the EC50 in data set [2] was 450 nM.
In the same order, the values of `CCN(CC)c1cc(-c2cc(C(N)=O)ccc2Cl)ccc1N(C)C(=O)c1c(F)cccc1Cl` are 3 nM and 12 nM.
The matching figures for `NC(=O)c1ccc(Cl)c(-c2ccc3c(c2)CCCCN3C(=O)c2c(F)cccc2Cl)c1`: 360 nM and 530 nM.
Take `CN(C(=O)c1c(F)cccc1Cl)c1ccc(-c2cc(C(N)=O)ccc2Cl)cc1C(F)(F)F`: the EC50 in data set [2] was determined as 484 nM. The IC50 in data set [3] came to 230 nM.
With `NC(=O)c1cc(-c2ccc3c(c2)CCCN3C(=O)c2c(F)cccc2Cl)c(F)cc1F`, the IC50 in [1] amounted to 7100 nM.
Take `NC(=O)c1ccc(Cl)c(-c2ccc3c(c2)C(F)(F)CCN3C(=O)c2c(F)cccc2Cl)c1`: the IC50 in [1] is 3600 nM. Besides, the hepatic extraction ratio in data set [4] came to 0.74; in data set [5], 0.86; in [6], 0.83.
Take `COCCNC(=O)c1ccc(Cl)c(-c2ccc3c(c2)CCCN3C(=O)c2c(F)cccc2Cl)c1`: the IC50 in data set [1] worked out at 1340 nM.
As to `CCCCOc1cc(-c2cc(C(N)=O)ccc2Cl)ccc1N(C)C(=O)c1c(F)cccc1Cl`, the IC50 in [1] is 22 nM. The EC50 in [2] came to 101 nM.
For the compound `CN(C)C(=O)c1ccc(Cl)c(-c2ccc3c(c2)CCCN3C(=O)c2c(F)cccc2Cl)c1`, the IC50 in [1] was found to be 2100 nM.
With `NC(=O)c1cc(F)cc(-c2ccc3c(c2)CCCN3C(=O)c2c(F)cccc2Cl)c1`, the IC50 in [1] is 13000 nM.
With `NC(=O)c1cc(-c2ccc3c(c2)CCCN3C(=O)c2c(F)cccc2Cl)c(Cl)cc1F`, the IC50 in data set [1] is 550 nM. The EC50 in data set [2] turned out to be 140 nM.
In the case of `[2H]C([2H])([2H])N(C(=O)c1c(F)cccc1Cl)c1ncc(-c2cc(C(N)=O)ccc2Cl)cc1OCC(F)(F)F`, the concentration for half-maximal inhibition (IC50) in data set [1] turned out to be 89 nM. Further, in data set [2], the 50% effective concentration (EC50) is 245 nM.
For `NC(=O)c1cc(-c2ccc3c(c2)CCCN3C(=O)c2c(F)cccc2Cl)ccc1F`, in data set [1], the half-maximal inhibitory concentration (IC50) amounted to 9300 nM.
As to `CN(C(=O)c1c(F)cccc1Cl)c1ccc(-c2cc(C(N)=O)ccc2Cl)cc1`, the IC50 in data set [3] stood at 8700 nM.
Turning to `CN(C(=O)c1c(F)cccc1Cl)c1ncc(-c2cc(C(N)=O)ccc2Cl)cc1OCC1CCC1`, the IC50 in data set [1] came to 10 nM. Further, the EC50 in [2] came out at 58 nM.
With `CCN(C(=O)c1c(F)cccc1Cl)c1ccc(-c2cc(C(N)=O)ccc2Cl)cc1C(F)(F)F`, in data set [1], the concentration for half-maximal inhibition (IC50) was 1600 nM.
Take `CNC(=O)c1ccc(Cl)c(-c2ccc3c(c2)CCCN3C(=O)c2c(F)cccc2Cl)c1`: the IC50 in [1] stood at 100 nM. Further, the EC50 in [2] stood at 200 nM.
The matching figures for `O=C(NC1CCCC1)c1ccc(Cl)c(-c2ccc3c(c2)CCCN3C(=O)c2c(F)cccc2Cl)c1`: 370 nM and 330 nM.
As to `Cc1cc(-c2cc(C(N)=O)ccc2Cl)ccc1N(C)C(=O)c1c(F)cccc1Cl`, the IC50 in [3] is 4220 nM.
Turning to `CCOc1cc(-c2cc(C(N)=O)ccc2Cl)ccc1N(C)C(=O)c1c(F)cccc1Cl`, the IC50 in [1] was determined as 50 nM. Besides, the EC50 in data set [2] is 181 nM.
Regarding `CCN(C(=O)c1c(F)cccc1Cl)c1ccc(-c2cc(C(N)=O)ccc2Cl)cc1OC`, in [3], the IC50 was 1500 nM.
Take `CC(C)Oc1cc(-c2cc(C(N)=O)ccc2Cl)ccc1N(C)C(=O)c1c(F)cccc1Cl`: the IC50 in data set [1] is 54 nM. Besides, in [2], the EC50 came to 182 nM.
In the case of `CCNc1cc(-c2cc(C(N)=O)ccc2Cl)ccc1N(C)C(=O)c1c(F)cccc1Cl`, the IC50 in [1] was found to be 500 nM. In addition, the concentration for a half-maximal effect (EC50) in [2] came out at 717 nM.
In the same order, the values of `CN1CCN(C(=O)c2c(F)cccc2Cl)c2ccc(-c3cc(C(N)=O)ccc3Cl)cc21` are 250 nM and 210 nM.
As for `CN(C(=O)c1c(F)cccc1Cl)c1ccc(-c2cc(C(N)=O)ccc2Cl)cc1Cl`, the IC50 in [3] was found to be 2090 nM.
In the case of `Cc1ccc(C(N)=O)cc1-c1ccc2c(c1)CCCN2C(=O)c1c(F)cccc1Cl`, in [1], the IC50 was found to be 300 nM. The EC50 in data set [2] is 450 nM.
In the same order, the values of `NC(=O)c1ccc(Cl)c(-c2ccc3c(c2)CCCN3C(=O)c2c(F)cccc2Cl)c1` are 220 nM and 200 nM.
With `CC1(C)CCN(C(=O)c2c(F)cccc2Cl)c2ccc(-c3cc(C(N)=O)ccc3Cl)cc21`, in data set [1], the IC50 was 200 nM. Further, in data set [2], the EC50 turned out to be 300 nM.
Regarding `CC1CCc2cc(-c3cc(C(N)=O)ccc3Cl)ccc2N1C(=O)c1c(F)cccc1Cl` (stereo not drawn), in [1], the IC50 came to 10000 nM.
Take `O=C(NCC(O)CO)c1ccc(Cl)c(-c2ccc3c(c2)CCCN3C(=O)c2c(F)cccc2Cl)c1` (stereo not drawn): the IC50 in data set [1] came to 750 nM.
Consider `CCN(C(=O)c1c(F)cccc1Cl)c1ccc(-c2cc(C(N)=O)ccc2Cl)cc1`, for which the IC50 in [3] stood at 1290 nM.
As for `CCCOc1cc(-c2cc(C(N)=O)ccc2Cl)ccc1N(C)C(=O)c1c(F)cccc1Cl`, the IC50 in data set [1] came to 11 nM. In data set [2], the EC50 was found to be 58 nM.
As to `CN(C(=O)c1c(F)cccc1Cl)c1ncc(-c2cc(C(N)=O)ccc2Cl)cc1OCC(F)(F)F`, the IC50 in data set [1] was found to be 20 nM. In addition, in [2], the EC50 turned out to be 246 nM. Further, in data set [7], the Papp A→B amounted to 35.9 ×10⁻⁶ cm/s. Also, the apparent permeability from basolateral to apical (Papp B→A) in data set [8] was determined as 54.5 ×10⁻⁶ cm/s. For the same compound, in data set [9], the “inhibition (INH)” value is “Not Active”.
In the case of `CCNC(=O)c1ccc(Cl)c(-c2ccc3c(c2)CCCN3C(=O)c2c(F)cccc2Cl)c1`, in data set [1], the IC50 came out at 330 nM. Besides, in [2], the EC50 was found to be 160 nM.
Take `CN(C(=O)c1c(F)cccc1Cl)c1ccc(-c2cc(C(N)=O)ccc2Cl)cc1F`: the IC50 in [3] turned out to be 1930 nM.
For the compound `NC(=O)c1cccc(-c2ccc3c(c2)CCCN3C(=O)c2c(F)cccc2Cl)c1`, the IC50 in [1] came out at 6200 nM.
Regarding `NC(=O)c1ccc(Cl)c(-c2ccc3c(c2)OCCN3C(=O)c2c(F)cccc2Cl)c1`, in [1], the half-inhibitory concentration (IC50) stood at 1900 nM. Besides, the hepatic extraction ratio was 0.76 in data set [4], 0.85 in data set [5] and 0.82 in data set [6].
Regarding `Cn1ccc2c(S(=O)(=O)N(CC(F)(F)F)c3ccc(-c4cc(C(N)=O)ccc4Cl)cc3)cccc21`, the IC50 in data set [1] turned out to be 710 nM.
Same read-out and setting: in the case of `O=C(NCCN1CCOCC1)c1ccc(Cl)c(-c2ccc3c(c2)CCCN3C(=O)c2c(F)cccc2Cl)c1` it was 2120 nM.
Consider `CN(C(=O)c1c(F)cccc1Cl)c1ccc(-c2cc(C(N)=O)ccc2Cl)cc1Br`, for which the EC50 in data set [2] amounted to 772 nM. Moreover, the IC50 in [3] amounted to 820 nM.
In the case of `NC(=O)c1ccc(F)c(-c2ccc3c(c2)CCCN3C(=O)c2c(F)cccc2Cl)c1`, the IC50 in data set [1] was determined as 10900 nM.
With `O=C(NCCO)c1ccc(Cl)c(-c2ccc3c(c2)CCCN3C(=O)c2c(F)cccc2Cl)c1`, in data set [1], the IC50 turned out to be 190 nM. Moreover, the EC50 in data set [2] came out at 210 nM.
Consider `NC(=O)c1ccc(Cl)c(-c2ccc3c(c2)CCN3C(=O)c2c(F)cccc2Cl)c1`, for which the half-maximal inhibitory concentration (IC50) in data set [1] came out at 4800 nM.
As to `COc1ccc(C(N)=O)cc1-c1ccc2c(c1)CCCN2C(=O)c1c(F)cccc1Cl`, the IC50 in data set [1] is 1000 nM.
With `[2H]C([2H])([2H])N(C(=O)c1c(F)cccc1Cl)c1ncc(-c2cc(C(N)=O)ccc2Cl)cc1OCC1CCC1`, the IC50 in data set [1] is 10 nM. Besides, the EC50 in [2] is 60 nM.

As a reminder, the IC50 is the concentration that gives 50% inhibition. As usually defined, the EC50 is the concentration that produces a half-maximal response. One may read the Papp A→B as the apparent permeability from the apical to the basolateral side of a cell layer. A word on the Papp B→A: it is the apparent permeability from the basolateral to the apical side of a cell layer.
